For one assay, the target named is T1, Sorbitol dehydrogenase (Homo sapiens, UniProt Q00796).
T1 sequence (Q00796 whole entry): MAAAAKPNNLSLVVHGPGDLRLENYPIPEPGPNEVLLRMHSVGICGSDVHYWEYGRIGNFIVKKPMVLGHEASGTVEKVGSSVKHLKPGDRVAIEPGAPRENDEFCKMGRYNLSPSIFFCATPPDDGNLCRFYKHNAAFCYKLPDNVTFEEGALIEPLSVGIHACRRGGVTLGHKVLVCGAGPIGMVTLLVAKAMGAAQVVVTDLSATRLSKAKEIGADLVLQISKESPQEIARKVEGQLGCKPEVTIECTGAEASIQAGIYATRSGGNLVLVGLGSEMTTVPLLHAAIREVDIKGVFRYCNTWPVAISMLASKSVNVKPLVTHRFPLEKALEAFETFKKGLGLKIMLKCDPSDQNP

The species entered for assay [1] is Rattus norvegicus. The assay is described as follows: Concentration required for 50% prevention of sciatic nerve fructose accumulation using acute model in streptozocin (STZ)-induced diabetic rats. In kind it is functional. The essentials:
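STZ diabetes was induced in male CD Sprague-Dawley rats (175-225 g) with 85 mg/kg iv (citrate, pH 4.5). Oral gavage doses were given 4, 7 and 24 h after STZ, and rats were killed at 28 h. Left sciatic nerve was extracted in 6% perchloric acid and neutralized. Fructose was assayed with FDH/resazurin for 60 min at room temperature (fluorescence). ED50 is expressed as total mg/kg/day.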

Assay [2] deals with Rattus norvegicus. The assay is described as follows: Concentration required for 50% ability to normalize elevated sciatic nerve fructose in reversal protocol using chronic model in streptozocin (STZ)-induced diabetic rats (in vivo). In kind it is functional. As to conditions: in the assay text read “90% ability” for “50% ability”. The essentials: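 Diabetes was induced in male CD Sprague-Dawley rats (175-225 g) with STZ (85 mg/kg in 0.01 M citrate, pH 4.5) by tail vein. Oral gavage was given once daily from day 8 for 5 days. Rats were killed 4 h after the last dose (day 12). Left sciatic nerve fructose was measured in perchloric acid extract by FDH/resazurin fluorescence (ex 560, em 580 nm) against standards.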

In the case of `OCc1nccc(N2CCN(c3nsc4ccccc34)CC2)n1`, the IC50 – broadly, the concentration that inhibits the measured activity by half – at Sorbitol dehydrogenase was determined as 64 nM.

On to `C[C@@H](O)c1nccc(N2CCN(c3nsc4ccccc34)CC2)n1`, for which the IC50 on Sorbitol dehydrogenase came to 12 nM.

On Sorbitol dehydrogenase, `C[C@@H](O)c1nccc(N2CCN(c3nc4ncccc4o3)CC2)n1` registered an IC50 of 170 nM.

For the molecule `C[C@@H](O)c1nccc(N2CCN(c3nc(C(F)(F)F)cc(C(F)(F)F)n3)CC2)n1`, 190 nM corresponded to half-maximal inhibition against Sorbitol dehydrogenase (IC50).

With `OCc1nccc(N2CCN(c3nc4ccccc4o3)CC2)n1`, the IC50 against Sorbitol dehydrogenase was 190 nM.

`Cc1cc(CO)nc(N2CCN(c3ccnc([C@@H](C)O)n3)C[C@H]2C)n1` returned an IC50 against Sorbitol dehydrogenase of 140 nM.

On Sorbitol dehydrogenase, `C[C@@H](O)c1nccc(N2CCN(c3nc4ccncc4o3)[C@@H](C)C2)n1` yielded an IC50 of 23 nM.

In turn, `C[C@@H](O)c1nccc(N2CCN(c3cnc4ccccc4n3)[C@@H](C)C2)n1` displayed an IC50 against Sorbitol dehydrogenase of 99 nM.

As for `C[C@@H](O)c1nccc(N2CCN(c3ccnc(CCO)n3)CC2)n1`, half-maximal inhibition against Sorbitol dehydrogenase (IC50) was put at 40 nM. Besides, it took a dose of 1 mg/kg/day to reach the 50% effect level in the assay filed under Rattus norvegicus [1] (ED50).

Turning to `C[C@@H](O)c1nccc(N2CCN(c3ccnc(CCO)n3)C[C@@H]2C)n1`, the IC50 against Sorbitol dehydrogenase was determined as 59 nM.

On to `C[C@@H](O)c1nccc(N2CCN(c3nc4ccccc4o3)CC2)n1`, for which the IC50 at Sorbitol dehydrogenase was found to be 35 nM. Also, it took a dose of 12 mg/kg/day to reach the 50% effect level in the assay filed under Rattus norvegicus [1] (ED50).

`CC(C)c1cc(C(C)C)nc(N2CCN(c3ccnc([C@@H](C)O)n3)CC2)n1`: half-maximal inhibition against Sorbitol dehydrogenase (IC50) required 72 nM.

`Cc1cc(CO)nc(N2CCN(c3ccnc([C@@H](C)O)n3)C[C@@H]2C)n1` showed an IC50 against Sorbitol dehydrogenase of 80 nM. Besides, in the assay on Rattus norvegicus [2], the ED90 came out at 2 mg/kg/day.

On to `C[C@@H]1CN(c2ccnc(CCO)n2)C[C@H](C)N1c1ccnc([C@@H](C)O)n1`, for which half-maximal inhibition at Sorbitol dehydrogenase (IC50) was put at 10 nM. Also, in the assay with Rattus norvegicus [2], the ED90 came out at 2 mg/kg/day.

The molecule `Cc1cc(C)nc(N2CCN(c3ccnc(CO)n3)CC2)n1` displayed an IC50 against Sorbitol dehydrogenase of 93 nM.

As for `C[C@@H](O)c1nccc(N2CCN(c3nc4cccnc4o3)CC2)n1`, on Sorbitol dehydrogenase, the IC50 came to 32 nM. Further, in the assay filed under Rattus norvegicus [1], the ED50 – broadly, the dose that gives a 50% effect, or the effect in half of the subjects – came out at 0.5 mg/kg/day.

On to `C[C@@H](O)c1nccc(N2CCN(c3nccc(-c4ccccc4)n3)CC2)n1`, for which half-maximal inhibition against Sorbitol dehydrogenase (IC50) was put at 67 nM.

`Cc1cc(C)nc(N2CCN(c3ccnc([C@@H](C)O)n3)CC2)n1` came in with a half-maximal inhibitory concentration (IC50) at Sorbitol dehydrogenase of 23 nM. This molecule gave an ED50 in the assay filed under Rattus norvegicus [1] of 1.3 mg/kg/day.

In turn, `Cc1nc2ccccc2nc1N1CCN(c2ccnc([C@@H](C)O)n2)CC1` yielded an IC50 at Sorbitol dehydrogenase of 8 nM.

Consider `Cc1cc(CO)nc(N2C[C@@H](C)N(c3ccnc([C@@H](C)O)n3)[C@@H](C)C2)n1`, for which the midpoint of inhibition at Sorbitol dehydrogenase, the IC50, lay at 100 nM. Moreover, the ED90 in the assay with Rattus norvegicus [2] came out at 1 mg/kg/day.

`Cc1cc(CO)nc(N2CCN(c3ccnc([C@@H](C)O)n3)[C@H](C)C2)n1`: the IC50 on Sorbitol dehydrogenase is 170 nM.

Regarding `Cc1cc(CO)nc(N2CCN(c3ccnc([C@@H](C)O)n3)[C@@H](C)C2)n1`, 200 nM corresponded to half-maximal inhibition on Sorbitol dehydrogenase (IC50).

`OCc1nccc(N2CCN(c3ccc4ccccc4n3)CC2)n1` yielded an IC50 against Sorbitol dehydrogenase of 87 nM.

`Cc1cc(CO)nc(N2CCN(c3ccnc([C@@H](C)O)n3)CC2)n1` registered a half-maximal inhibitory concentration (IC50) on Sorbitol dehydrogenase of 20 nM. Moreover, the median effective dose (ED50) in the assay listed under Rattus norvegicus [1] worked out at 0.5 mg/kg/day.

Take `C[C@@H](O)c1nccc(N2CCN(c3cnc4cc(Cl)c(Cl)cc4n3)CC2)n1`: the IC50 at Sorbitol dehydrogenase stood at 120 nM.

For the molecule `Cc1cc(-c2ccccc2)nc(N2CCN(c3ccnc([C@@H](C)O)n3)CC2)n1`, the midpoint of inhibition against Sorbitol dehydrogenase, the IC50, lay at 220 nM.

For `C[C@@H](O)c1nccc(N2CCN(c3noc4ccccc34)CC2)n1`, the IC50 against Sorbitol dehydrogenase amounted to 37 nM.

Regarding `C[C@@H]1CN(c2cnc3ccccc3n2)C[C@H](C)N1c1ccnc([C@@H](C)O)n1`, on Sorbitol dehydrogenase, the IC50 was 180 nM. Besides, the ED90 with Rattus norvegicus [2] is 1 mg/kg/day.

For `C[C@@H]1CN(c2nc3ccncc3o2)C[C@H](C)N1c1ccnc([C@@H](C)O)n1`, the 50% inhibitory concentration (IC50) at Sorbitol dehydrogenase is 270 nM.

`C[C@@H](O)c1nccc(N2CCN(c3nccc4ccccc34)CC2)n1`: the IC50 at Sorbitol dehydrogenase came out at 34 nM.

Take `Cc1cc(CO)nc(N2[C@H](C)CN(c3ccnc([C@@H](C)O)n3)C[C@@H]2C)n1`: inhibition on Sorbitol dehydrogenase was half-maximal at 130 nM (IC50).

In turn, `Cc1ccnc(N2CCN(c3ccnc([C@@H](C)O)n3)CC2)n1` returned an IC50 on Sorbitol dehydrogenase of 110 nM.

In the case of `C[C@@H]1CN(c2ccnc(CCO)n2)CCN1c1ccnc([C@@H](C)O)n1`, at Sorbitol dehydrogenase, the half-maximal inhibitory concentration (IC50) came to 12 nM.

As for `CCc1cc(CC)nc(N2CCN(c3ccnc([C@@H](C)O)n3)CC2)n1`, the IC50 at Sorbitol dehydrogenase was determined as 80 nM.

For `C[C@@H](O)c1nccc(N2CCN(c3nc4ccncc4o3)CC2)n1`, the midpoint of inhibition on Sorbitol dehydrogenase, the IC50, lay at 24 nM. Moreover, the ED50 in the assay listed under Rattus norvegicus [1] is 0.5 mg/kg/day. Also, the ED90 in the assay with Rattus norvegicus [2] is 10 mg/kg/day.

In the case of `OCc1nccc(N2CCN(c3ccnc(CO)n3)CC2)n1`, on Sorbitol dehydrogenase, 260 nM corresponded to half-maximal inhibition (IC50).

Regarding `C[C@@H](O)c1nccc(N2CCN(c3nc4cnccc4o3)CC2)n1`, the IC50 against Sorbitol dehydrogenase is 80 nM.

For the molecule `OCc1nccc(N2CCN(c3noc4ccccc34)CC2)n1`, the midpoint of inhibition against Sorbitol dehydrogenase, the IC50, lay at 120 nM.

At Sorbitol dehydrogenase, `OCc1nccc(N2CCN(c3nccc4ccccc34)CC2)n1` showed an IC50 of 150 nM.

In the case of `Cc1cc(N2CCN(c3ccnc([C@@H](C)O)n3)CC2)nc(C)n1`, the IC50 against Sorbitol dehydrogenase was 31 nM. In addition, in the assay filed under Rattus norvegicus [1], the 50% effect level (ED50) was put at a dose of 5 mg/kg/day.

On Sorbitol dehydrogenase, `C[C@@H](O)c1nccc(N2CCN(c3cnc4ccccc4n3)CC2)n1` gave an IC50 of 36 nM. Moreover, in the assay filed under Rattus norvegicus [1], the ED50 turned out to be 1 mg/kg/day. Besides, the ED90 in the assay on Rattus norvegicus [2] is greater than 20 mg/kg/day.

At Sorbitol dehydrogenase, `Cc1cc(N2CCN(c3ccnc(CO)n3)CC2)nc(C)n1` displayed an IC50 of 140 nM.

`C[C@@H](O)c1nccc(N2CCN(c3ccc4ccccc4n3)CC2)n1` yielded an IC50 against Sorbitol dehydrogenase of 44 nM.

Molecule `CN(C)S(=O)(=O)N1CCN(c2ccnc(CO)n2)CC1` registered an IC50 against Sorbitol dehydrogenase of 240 nM.
